Data: PubChem BioAssay
Activity calls are given as the source filed them.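 The calls were made as follows, unless noted: active = visually confirmed hit in the image check and inhibition above 20%; inconclusive = visually confirmed hit but inhibition not above 20%; inactive = no visual hit in the image check.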

Columns and labels:
[1] = inhibitors of TNFa-induced NFkB p65 translocation, primary screen, imaging, HUVEC, MLSMR starter and 10KST1 sets (AID 438;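 active = inhibition above 20% together with a positive visual image hit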;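 also: compound added about 3h40 before a 20 min TNFalpha stimulation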;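 as to inhibition: signal is the nuclear over cytoplasmic p65 intensity ratio per well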); details: HUVEC TNFa-induced p65 nuclear translocation; cell count: measured here: nuclei count (cytotoxicity indicator), at 2.08 µM; inhibition: at 2 µM, stronger effect = higher value, 0% TNFa-plus-vehicle, 100% no-TNFa wells
[2] = reduction of polyQ htt aggregates in cells – imaging, exon1htt(103Q)mCFP cells, high-content imaging, primary screen (AID 483;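 active = visual image review flags a hit and inhibition of aggregation exceeds 20%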;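 also: compound exposure lasted 3 days before fixation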;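 as to nuclei count: percent of the per-plate median nuclei count of sample wells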); details: exon1htt(103Q)mCFP cell line, aggregate imaging, at 2 µM; inhibition of aggregation: stronger effect = higher value; nuclei count: measured here: cell count, toxicity
[3] = endothelial E-selectin expression blockers – imaging, HUVEC, immunofluorescence, MLSMR starter and 10KST1 sets, primary screen (AID 487); details: HUVEC TNFalpha-induced E-selectin immunofluorescence imaging, at 2 µM; inhibition: stronger effect = higher value; nuclei count: measured here: cell number, toxicity;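 as to inhibition: signal is fraction of cell area covered by stained E-selectin grains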;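 as to nuclei count: 100% = median nuclei count of all wells on the same plate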
[4] = target: Voltage-gated potassium channel subunit beta-2 (Rattus norvegicus) (UniProt P62483); test: inhibitors of rat Kvbeta2 reductase activity – biochemical, NADPH fluorescence, primary screen (AID 622;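 active = fluorescence slope higher than the sample average by over 3 SD, cut at about -0.22 in these data, passing the limit was not always enough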;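 also: slope of raw intensity against log time taken from 70 to 1610 s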); details: recombinant KvBeta, 4-cyanobenzaldehyde reduction, at 10 µM, stronger effect = higher value
Voltage-gated potassium channel subunit beta-2 (Rattus norvegicus), sequence (P62483 whole entry, looked up): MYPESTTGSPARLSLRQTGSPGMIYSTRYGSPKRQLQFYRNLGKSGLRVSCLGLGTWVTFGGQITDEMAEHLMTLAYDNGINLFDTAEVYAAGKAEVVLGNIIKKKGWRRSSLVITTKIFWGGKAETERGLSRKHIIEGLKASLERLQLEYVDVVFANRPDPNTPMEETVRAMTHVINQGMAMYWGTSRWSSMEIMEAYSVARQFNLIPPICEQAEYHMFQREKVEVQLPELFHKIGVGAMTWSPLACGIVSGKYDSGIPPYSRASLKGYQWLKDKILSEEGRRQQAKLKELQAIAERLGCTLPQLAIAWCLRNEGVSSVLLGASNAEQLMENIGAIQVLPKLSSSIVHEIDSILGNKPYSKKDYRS

[5] = target: Voltage-gated potassium channel subunit beta-2 (Rattus norvegicus) (UniProt P62483); test: enhancers of rat Kvbeta2 NADPH turnover – biochemical, NADPH fluorescence, primary screen (AID 623;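 active = NADPH fluorescence slope more negative than the mean of all samples by about 3 SD, 99.7% confidence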;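 also: fluorescence intensity change per second fitted from 20 to 320 s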); details: Recombinant KvBeta, NADPH fluorescence decrease slope, 10 min; at 10 µM; stronger effect = lower value
[6] = target: Muscarinic acetylcholine receptor M4 (Homo sapiens) (UniProt P08173); test: M4-linked GIRK flux change, two-sided – cell-based, HEK293 M4/GIRK, thallium flux, BTC-AM, M4 allosteric agonist project, primary screen (AID 625;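 active = fluorescence slope after compound addition differing from the mean of all tested samples at 99.7% confidence, mostly higher but some lower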;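 also: thallium influx through GIRK channels coupled to M4 in HEK293 cells with BTC-AM dye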); details: at 10 µM, actives lie on both sides
Muscarinic acetylcholine receptor M4 (Homo sapiens), sequence (P08173 whole entry, looked up): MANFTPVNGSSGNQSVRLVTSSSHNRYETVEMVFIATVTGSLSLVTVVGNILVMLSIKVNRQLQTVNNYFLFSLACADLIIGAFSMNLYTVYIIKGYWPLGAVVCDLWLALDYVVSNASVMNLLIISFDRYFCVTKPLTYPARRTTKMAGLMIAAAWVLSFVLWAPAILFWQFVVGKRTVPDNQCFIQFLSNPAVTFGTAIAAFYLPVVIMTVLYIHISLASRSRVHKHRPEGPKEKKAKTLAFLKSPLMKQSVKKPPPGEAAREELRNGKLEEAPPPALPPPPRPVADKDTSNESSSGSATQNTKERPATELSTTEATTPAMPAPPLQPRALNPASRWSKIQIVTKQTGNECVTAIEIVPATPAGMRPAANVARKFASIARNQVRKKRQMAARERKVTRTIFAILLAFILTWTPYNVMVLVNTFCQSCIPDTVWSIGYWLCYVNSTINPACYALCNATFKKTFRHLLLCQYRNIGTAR
Method in brief: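 System: HEK293 cells with M4 receptor and GIRK channels | Incubation: Cells overnight at 37 °C, BTC-AM loading 1 h, reads 2 min total | Technique: Kinetic BTC-AM fluorescence sampled at 1 Hz, 10 s pre-addition baseline | Measure: Post-addition slope, 15–24 s, of baseline-normalized fluorescence | Control set: Carbachol positive, DMSO negative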

[7] = blockers of RIG-like receptor reporter activation – cell-based, Sendai virus stimulus, luciferase, 10K MLSCN set, TLR/RLR signaling modifier project, primary screen (AID 602276;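 active = inhibition at or above 50% at 10 µM; inactive = inhibition below 50%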;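 also: firefly luciferase from ISG56 promoter only with Renilla not read in this screen; 0% = Sendai virus plus DMSO and 100% = medium plus DMSO without virus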); details: HEK293 RL24 IRF3 luciferase reporter, at 10 µM, stronger effect = higher value
[8] = TLR3 IRF3 reporter activation blockers – cell-based, poly I:C stimulus, luciferase, 10K MLSCN set, primary screen (AID 602277;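 active = inhibition of the reporter signal at or above 50%; inactive = inhibition below 50%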); details: HEK293-TLR3 RL24 IRF3 luciferase reporter, at 10 µM, stronger effect = higher value

Structure (SMILES)	cell count [1]	inhibition [1]	inhibition of aggregation [2]	nuclei count [2]	inhibition [3]	nuclei count [3]	fluorescence slope [4]	NADPH fluorescence slope [5]	fluorescence slope [6]	inhibition [7]	inhibition [8]
N#Cc1cc2sc3nnc(-c4ccncc4)n3c2cc1C#N	728	10.9% (inactive)	-17.6% (inactive)	49.6%	22.9% (inactive)	77.1%	-0.529 (inactive)	1.4e-05 (inactive)	0.0043 (inactive)	5.55% (inactive)	-16.8% (inactive)
Cc1ccc(-c2cc(C(=O)N3CCCC3)no2)cc1	471	7.3% (inactive)	-20.5% (inactive)	19.5%	-1.1% (inactive)	106%	-0.585 (inactive)	1.3e-05 (inactive)	0.00612 (inactive)	-46.7% (inactive)	-130% (inactive)
Cc1ccc(C2N(c3ccc(Cl)c(Cl)c3)C(=O)C3CCCN32)o1 (stereo not drawn)	495	-1.5% (inactive)	7.9% (inactive)	98.2%	-11.2% (inactive)	97%	-0.561 (inactive)	-2e-05 (inactive)	0.0047 (inactive)	16.9% (inactive)	18.1% (inactive)
NC(=O)C1(N2CCCCC2)CCN(Cc2ccccc2Cl)CC1	438	0.3% (inactive)	-1% (inactive)	98%	3.4% (inactive)	103%	-0.233 (inactive)	-2.8e-05 (inactive)	0.0052 (inactive)	12.3% (inactive)	19.9% (inactive)
CCOC(=O)CNS(=O)(=O)c1c(C)noc1C	562	-2.5% (inactive)	-0.2% (inactive)	108%	-40.9% (inactive)	105%	-0.441 (inactive)	-0.000338 (inactive)	0.00456 (inactive)	1.51% (inactive)	2.6% (inactive)
Cc1ccc(OC(=O)CCc2c(C)nc3ncnn3c2C)cc1	634	-10.5% (inactive)	18.7% (inactive)	130%	-84.1% (inactive)	112%	-0.551 (inactive)	9.9e-06 (inactive)	0.00538 (inactive)	0.226% (inactive)	8.51% (inactive)
CC1C(c2ccccc2)N(C)CCC12NC(=O)NC2=O (stereo not drawn)	315	-0.8% (inactive)	-12.3% (inactive)	108%	-43% (inactive)	135%	-0.397 (inactive)	6.4e-05 (inactive)	0.00604 (inactive)	-0.144% (inactive)	3.49% (inactive)
CCn1c(COc2cccc3ccccc23)nnc1SCC(N)=O	436	9.4% (inactive)	-3.1% (inactive)	99.6%	-0.1% (inactive)	124%	-0.524 (inactive)	-6.7e-05 (inactive)	0.00477 (inactive)	12.9% (inactive)	19.7% (inactive)
C=CCN1C(=O)/C(=C2/Sc3ccccc3N2C)SC1=Nc1c(C)n[nH]c1C	401	-0.2% (inactive)	-18.2% (inactive)	103%	-70.1% (inactive)	106%	-0.519 (inactive)	-2.3e-05 (inactive)	0.00378 (inactive)	12.6% (inactive)	10.1% (inactive)
CCCCCCC(=O)c1c(C)[nH]c(C(=O)OCC)c1C	310	-4.2% (inactive)	14.4% (inactive)	59.6%	-54.5% (inactive)	102%	-0.517 (inactive)	-2.8e-05 (inactive)	0.00442 (inactive)	-13.2% (inactive)	-55.3% (inactive)
Cc1ccccc1CN1CCNC1=O	624	40.3% (active)	7% (inactive)	88.7%	-69.6% (inactive)	138%	-0.558 (inactive)	-4e-05 (inactive)	0.00621 (inactive)	23.3% (inactive)	26.8% (inactive)
Cc1ccc(C(=O)C2COC(=O)C2)cc1 (stereo not drawn)	333	4.9% (inactive)	-2.7% (inactive)	116%	-31.2% (inactive)	103%	-0.579 (inactive)	-2.8e-05 (inactive)	0.00631 (inactive)	18.7% (inactive)	0.799% (inactive)
Cc1ccc(C(C)C)c(OCCCN2CC(C)OC(C)C2)c1 (stereo not drawn)	344	-3.9% (inactive)	-17.9% (inactive)	106%	-2.6% (inactive)	100%	-0.243 (inactive)	-5.1e-06 (inactive)	0.00607 (inactive)	8.84% (inactive)	26.1% (inactive)
O=C(Cn1ccc2ccccc2c1=O)NCCC(=O)N1CCN(C2CCCCC2)CC1	510	-3.8% (inactive)	10.9% (inactive)	83.8%	15.7% (inactive)	110%	-0.395 (inactive)	2.2e-05 (inactive)	0.00596 (inactive)	9.9% (inactive)	18.5% (inactive)
COc1ccc(C(C(C(=O)c2cccs2)N2CCOCC2)N2CCOCC2)cc1OC (stereo not drawn)	704	3.6% (inactive)	6.6% (inactive)	115%	15.2% (inactive)	106%	-0.603 (inactive)	-3.1e-05 (inactive)	0.00372 (inactive)	8.73% (inactive)	2.75% (inactive)
Cc1cccc(-n2c(N)c(C(=O)N3CCN(C)CC3)sc2=S)c1	786	0.5% (inactive)	-24.6% (inactive)	96.9%	-25.5% (inactive)	114%	-0.56 (inactive)	-2.7e-06 (inactive)	0.00592 (inactive)	-4.11% (inactive)	6.8% (inactive)
Cc1cc(C)c(Cn2c(=O)n(CCCC(=O)NCc3ccco3)c(=O)c3ccccc32)c(C)c1	744	-4.2% (inactive)	5.8% (inactive)	100%	-64.2% (inactive)	112%	-0.578 (inactive)	-2.4e-05 (inactive)	0.00693 (inactive)	14.8% (inactive)	17.8% (inactive)
CCC(=O)n1nc(-c2ccco2)nc1N	594	-0.5% (inactive)	-13.1% (inactive)	104%	-153% (inactive)	114%	-0.486 (inactive)	-4.1e-05 (inactive)	0.00538 (inactive)	14.3% (inactive)	15.1% (inactive)
Cn1c(C(=O)NCC2CCCO2)cc2c(=O)[nH]c3ccccc3c21 (stereo not drawn)	334	11.8% (inactive)	-27.1% (inactive)	114%	47.5% (inactive)	76.8%	-0.355 (inactive)	-5.9e-05 (inactive)	0.00794 (inactive)	-11.9% (inactive)	-5.12% (inactive)
CCN(CC)CCNC(=O)C1CCN(S(=O)(=O)N2CCCCC2)CC1	634	2.6% (inactive)	-30.2% (inactive)	48.9%	-41.5% (inactive)	109%	-0.412 (inactive)	2.2e-05 (inactive)	0.00434 (inactive)	11.3% (inactive)	15.8% (inactive)
CCCOc1ccc(C2c3c(oc4ccccc4c3=O)C(=O)N2CCCN2CCOCC2)cc1 (stereo not drawn)	559	16.8% (inactive)	26.2% (inactive)	100%	-18.5% (inactive)	101%	-0.413 (inactive)	-1.1e-05 (inactive)	0.00521 (inactive)	11.7% (inactive)	21.3% (inactive)
COCCn1c(SCC(=O)Nc2nnc(C)s2)nnc1-c1ccncc1	564	-7.5% (inactive)	7.7% (inactive)	99.2%	-32.1% (inactive)	115%	-0.172 (inactive)	-1.8e-05 (inactive)	0.00934 (inactive)	18.4% (inactive)	-2.25% (inactive)
CN(Cc1cccs1)c1ncnc2sccc12	549	-11.6% (inactive)	-28.3% (inactive)	101%	-38.6% (inactive)	147%	-0.456 (inactive)	2.8e-05 (inactive)	0.00479 (inactive)	7.29% (inactive)	-37.9% (inactive)
Cn1c(CN2CCOCC2)nc2cc(NC(=O)c3ccccc3Cl)ccc21	463	7.9% (inactive)	-4.3% (inactive)	102%	-19.9% (inactive)	113%	-0.588 (inactive)	-2.3e-05 (inactive)	0.00633 (inactive)	8.55% (inactive)	2.36% (inactive)
COc1ccc(C2C(=O)N(C3CCCCC3)CC(=O)N2Cc2ccco2)cc1 (stereo not drawn)	632	-15% (inactive)	-40.5% (inactive)	124%	-26.6% (inactive)	101%	-0.526 (inactive)	1.7e-05 (inactive)	0.00562 (inactive)	16.7% (inactive)	22.1% (inactive)
CC(C)CC(=O)CN1C(=O)C2(OCCO2)c2ccccc21	490	-2.4% (inactive)	22.6% (inactive)	100%	6.8% (inactive)	94.9%	-0.231 (inactive)	-1.2e-05 (inactive)	0.00852 (inactive)	17.6% (inactive)	-9.91% (inactive)
Cc1ccc(C)c(Cn2c(=O)n(CCC(=O)NCc3ccco3)c(=O)c3sccc32)c1	506	-4.5% (inactive)	3.9% (inactive)	95.3%	17.2% (inactive)	93.3%	-0.572 (inactive)	-5.2e-06 (inactive)	0.00734 (inactive)	19.5% (inactive)	16.1% (inactive)
CCOC(=O)c1ccccc1NC(=O)CSc1nc2c(c(=O)n(C)c(=O)n2C)n1C	718	-6.2% (inactive)	-10.4% (inactive)	107%	12.3% (inactive)	102%	-0.444 (inactive)	3e-05 (inactive)	0.00588 (inactive)	18.4% (inactive)	25% (inactive)
